Reference: the M2OR odorant receptor database

Key:
Conditions in all cases: stereoisomer not certain
OR1B1 = test system: T1, OR1B1
T1 sequence (whole entry): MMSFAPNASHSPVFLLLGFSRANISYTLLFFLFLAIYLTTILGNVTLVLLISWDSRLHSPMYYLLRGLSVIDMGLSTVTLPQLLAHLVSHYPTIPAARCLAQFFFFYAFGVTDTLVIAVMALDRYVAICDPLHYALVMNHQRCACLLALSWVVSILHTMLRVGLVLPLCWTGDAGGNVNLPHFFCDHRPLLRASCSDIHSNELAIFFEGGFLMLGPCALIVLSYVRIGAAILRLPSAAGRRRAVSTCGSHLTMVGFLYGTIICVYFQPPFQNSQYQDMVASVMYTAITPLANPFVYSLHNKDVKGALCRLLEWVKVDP
Method in brief: (§1)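 Transient luciferase assays in mammalian cell lines were common, though methods varied by source. The values come from published papers and their supplementary material, with extra details from the original authors when needed. Responsive refers to a measured signal the original authors judged statistically different from baseline, and non-responsive (inactive) to the remainder.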

OR1C1 (Homo sapiens) = target: T2, OR1C1 (Homo sapiens) (UniProt Q15619)
T2 sequence (whole entry): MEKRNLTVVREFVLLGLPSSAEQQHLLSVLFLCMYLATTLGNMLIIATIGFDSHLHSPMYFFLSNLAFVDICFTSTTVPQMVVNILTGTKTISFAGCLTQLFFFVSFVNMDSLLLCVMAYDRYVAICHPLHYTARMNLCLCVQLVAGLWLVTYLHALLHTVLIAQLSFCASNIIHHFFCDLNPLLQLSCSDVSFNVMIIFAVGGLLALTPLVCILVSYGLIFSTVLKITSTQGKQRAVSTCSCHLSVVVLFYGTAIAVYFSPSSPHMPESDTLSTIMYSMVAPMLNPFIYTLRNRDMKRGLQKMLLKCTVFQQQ
Method in brief: as §1

OR1D2 (Homo sapiens) = target: T3, OR1D2 (Homo sapiens) (UniProt P34982)
T3 sequence (whole entry): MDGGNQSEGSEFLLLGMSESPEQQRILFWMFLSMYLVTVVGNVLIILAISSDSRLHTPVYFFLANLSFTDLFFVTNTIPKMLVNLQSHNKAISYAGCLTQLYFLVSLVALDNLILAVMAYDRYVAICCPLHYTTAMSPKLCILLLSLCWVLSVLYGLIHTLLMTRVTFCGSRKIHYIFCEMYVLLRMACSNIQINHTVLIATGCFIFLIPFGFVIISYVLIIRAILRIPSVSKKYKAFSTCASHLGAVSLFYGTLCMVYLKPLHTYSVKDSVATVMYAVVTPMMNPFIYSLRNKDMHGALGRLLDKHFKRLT
Method in brief: as §1

OR1D2 = test system: OR1D2
Method in brief: as §1

OR1A2 S155N = test system: OR1A2 S155N
Method in brief: as §1

OR1A2 T154A S155N = test system: OR1A2 T154A S155N
Method in brief: as §1

OR1A2 T154A = test system: OR1A2 T154A
Method in brief: as §1

OR1A2 T254V = test system: OR1A2 T254V
Method in brief: as §1

OR1A2 V205I = test system: OR1A2 V205I
Method in brief: as §1

OR1A2 V277T = test system: OR1A2 V277T
Method in brief: as §1
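Also: active if original authors judged signal statistically different from baseline.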

OR1A2 T154A, sequence (as listed by the source, stated change not applied): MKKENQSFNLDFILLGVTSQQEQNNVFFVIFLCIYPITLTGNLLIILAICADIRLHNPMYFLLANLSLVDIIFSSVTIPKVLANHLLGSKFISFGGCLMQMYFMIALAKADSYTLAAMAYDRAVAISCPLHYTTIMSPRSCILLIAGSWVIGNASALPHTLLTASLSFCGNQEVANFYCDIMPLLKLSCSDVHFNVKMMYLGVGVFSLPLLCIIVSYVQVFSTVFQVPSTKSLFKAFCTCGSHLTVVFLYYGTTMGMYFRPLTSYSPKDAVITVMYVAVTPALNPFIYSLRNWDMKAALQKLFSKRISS
OR1A2 T254V, sequence (as listed by the source, stated change not applied): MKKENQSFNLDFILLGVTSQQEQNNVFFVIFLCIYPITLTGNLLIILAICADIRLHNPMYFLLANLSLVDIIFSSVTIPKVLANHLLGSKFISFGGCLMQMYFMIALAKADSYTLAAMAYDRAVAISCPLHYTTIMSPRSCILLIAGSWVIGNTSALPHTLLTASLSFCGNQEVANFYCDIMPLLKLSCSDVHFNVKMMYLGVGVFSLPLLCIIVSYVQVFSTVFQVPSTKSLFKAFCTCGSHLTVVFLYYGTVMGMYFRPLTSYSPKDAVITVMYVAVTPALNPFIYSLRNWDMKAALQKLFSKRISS
OR1A2 V277T, sequence (as listed by the source, stated change not applied): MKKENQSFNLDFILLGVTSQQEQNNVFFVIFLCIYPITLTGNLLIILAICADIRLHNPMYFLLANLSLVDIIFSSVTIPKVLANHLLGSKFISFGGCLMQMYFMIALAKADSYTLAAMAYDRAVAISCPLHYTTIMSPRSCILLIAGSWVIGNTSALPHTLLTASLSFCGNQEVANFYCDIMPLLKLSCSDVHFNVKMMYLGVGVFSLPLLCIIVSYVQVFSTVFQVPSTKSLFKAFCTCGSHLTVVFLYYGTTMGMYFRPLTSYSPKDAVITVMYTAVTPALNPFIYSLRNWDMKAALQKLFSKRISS
OR1A2 S155N, sequence (as listed by the source, stated change not applied): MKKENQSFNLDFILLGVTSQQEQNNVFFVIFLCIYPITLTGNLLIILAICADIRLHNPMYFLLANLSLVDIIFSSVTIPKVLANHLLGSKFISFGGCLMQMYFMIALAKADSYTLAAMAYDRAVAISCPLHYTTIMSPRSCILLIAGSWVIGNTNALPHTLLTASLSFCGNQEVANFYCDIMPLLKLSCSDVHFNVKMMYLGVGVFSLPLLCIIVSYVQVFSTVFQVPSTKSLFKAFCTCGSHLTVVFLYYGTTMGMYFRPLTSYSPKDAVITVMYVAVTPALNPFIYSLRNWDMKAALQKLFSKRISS
OR1D2, sequence (as listed by the source): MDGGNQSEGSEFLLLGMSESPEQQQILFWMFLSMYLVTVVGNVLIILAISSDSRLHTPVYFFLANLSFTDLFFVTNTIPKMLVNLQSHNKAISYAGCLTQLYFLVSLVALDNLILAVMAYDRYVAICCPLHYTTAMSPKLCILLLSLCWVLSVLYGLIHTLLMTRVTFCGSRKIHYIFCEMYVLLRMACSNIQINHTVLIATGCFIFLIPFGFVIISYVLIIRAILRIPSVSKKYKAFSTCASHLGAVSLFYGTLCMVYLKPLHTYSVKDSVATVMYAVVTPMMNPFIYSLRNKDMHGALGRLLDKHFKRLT
OR1A2 V205I, sequence (as listed by the source, stated change not applied): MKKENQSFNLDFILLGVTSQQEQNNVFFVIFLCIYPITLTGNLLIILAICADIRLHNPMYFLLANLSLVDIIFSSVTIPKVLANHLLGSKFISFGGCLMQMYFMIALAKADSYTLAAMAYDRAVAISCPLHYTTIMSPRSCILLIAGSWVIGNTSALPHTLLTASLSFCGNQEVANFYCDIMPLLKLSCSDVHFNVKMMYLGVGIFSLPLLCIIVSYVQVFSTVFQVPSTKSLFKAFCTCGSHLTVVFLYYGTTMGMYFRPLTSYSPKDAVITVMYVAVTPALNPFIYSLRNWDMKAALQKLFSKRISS

## CCC(S)C(C)CO (centres undefined)
OR1B1
  odorant receptor agonist call: inactive
OR1C1 (Homo sapiens)
  odorant receptor agonist call: inactive
OR1D2 (Homo sapiens)
  odorant receptor agonist call: inactive

## O=CCCc1ccccc1
OR1D2 (Homo sapiens)
  odorant receptor agonist call: active

## CC(C)(C)c1ccc(OCC=O)cc1
OR1D2 (Homo sapiens)
  odorant receptor agonist call: active

## CC(CO)CS (centres undefined)
OR1B1
  odorant receptor agonist call: inactive
OR1C1 (Homo sapiens)
  odorant receptor agonist call: inactive
OR1D2 (Homo sapiens)
  odorant receptor agonist call: inactive

## CC(C=O)Cc1ccc(C(C)(C)C)cc1 (centres undefined)
OR1D2 (Homo sapiens)
  odorant receptor agonist call: inactive
OR1D2
  odorant receptor agonist call: inactive

## CC1CCCCCCCCCCCCC(=O)C1 (centres undefined)
OR1B1
  odorant receptor agonist call: inactive
OR1C1 (Homo sapiens)
  odorant receptor agonist call: inactive

## Cc1cnc(C)c(C)n1
OR1B1
  odorant receptor agonist call: inactive
OR1C1 (Homo sapiens)
  odorant receptor agonist call: inactive
OR1D2 (Homo sapiens)
  odorant receptor agonist call: inactive

## CCCCC(S)C(C)CO (centres undefined)
OR1B1
  odorant receptor agonist call: inactive
OR1C1 (Homo sapiens)
  odorant receptor agonist call: inactive
OR1D2 (Homo sapiens)
  odorant receptor agonist call: inactive

## CC(=O)c1c(C)c([N+](=O)[O-])c(C(C)(C)C)c([N+](=O)[O-])c1C
OR1B1
  odorant receptor agonist call: inactive
OR1C1 (Homo sapiens)
  odorant receptor agonist call: inactive

## O=CCCCCc1ccccc1
OR1D2 (Homo sapiens)
  odorant receptor agonist call: inactive

## CCC1OC(C)=C(O)C1=O (centres undefined)
OR1B1
  odorant receptor agonist call: inactive
OR1C1 (Homo sapiens)
  odorant receptor agonist call: inactive
OR1D2 (Homo sapiens)
  odorant receptor agonist call: inactive

## O=CCCCc1ccccc1
OR1D2 (Homo sapiens)
  odorant receptor agonist call: active

## CC(C)c1ccccc1
OR1D2 (Homo sapiens)
  odorant receptor agonist call: inactive

## CCCCCC(S)C(C)CO (centres undefined)
OR1B1
  odorant receptor agonist call: inactive
OR1C1 (Homo sapiens)
  odorant receptor agonist call: inactive
OR1D2 (Homo sapiens)
  odorant receptor agonist call: inactive

## CCCCCCC=CCCC=O
OR1B1
  odorant receptor agonist call: inactive
OR1C1 (Homo sapiens)
  odorant receptor agonist call: inactive
OR1D2 (Homo sapiens)
  odorant receptor agonist call: inactive

## CC(C)=CCCC(C)CCO (centres undefined)
OR1A2 S155N
  odorant receptor agonist call: inactive
OR1A2 T154A S155N
  odorant receptor agonist call: inactive
OR1A2 T154A
  odorant receptor agonist call: inactive
OR1A2 T254V
  odorant receptor agonist call: inactive
OR1A2 V205I
  odorant receptor agonist call: inactive
OR1A2 V277T
  odorant receptor agonist call: inactive

## O=C(O)CCc1ccccc1
OR1D2 (Homo sapiens)
  odorant receptor agonist call: inactive

## CC1=NC(C)C(C)S1 (centres undefined)
OR1B1
  odorant receptor agonist call: inactive
OR1C1 (Homo sapiens)
  odorant receptor agonist call: inactive
OR1D2 (Homo sapiens)
  odorant receptor agonist call: inactive

## CCCC(S)CCOC(C)=O (centres undefined)
OR1B1
  odorant receptor agonist call: inactive
OR1C1 (Homo sapiens)
  odorant receptor agonist call: inactive
OR1D2 (Homo sapiens)
  odorant receptor agonist call: inactive

## CC1=C(O)C(=O)C(C)O1 (centres undefined)
OR1B1
  odorant receptor agonist call: inactive
OR1C1 (Homo sapiens)
  odorant receptor agonist call: inactive
OR1D2 (Homo sapiens)
  odorant receptor agonist call: inactive

## CC=Cc1ccc(OC)cc1
OR1D2 (Homo sapiens)
  odorant receptor agonist call: inactive

## CCC1OC(=O)C(O)=C1C (centres undefined)
OR1B1
  odorant receptor agonist call: inactive
OR1C1 (Homo sapiens)
  odorant receptor agonist call: inactive
OR1D2 (Homo sapiens)
  odorant receptor agonist call: inactive

## CC(CCO)c1ccccc1 (centres undefined)
OR1D2 (Homo sapiens)
  odorant receptor agonist call: inactive

## CC(C=O)Cc1ccc(C(C)C)cc1 (centres undefined)
OR1D2 (Homo sapiens)
  odorant receptor agonist call: active

## CCc1ccc(CC(C)(C)C=O)cc1
OR1D2 (Homo sapiens)
  odorant receptor agonist call: active

## CC1=C(O)C(=O)OC1C (centres undefined)
OR1B1
  odorant receptor agonist call: inactive
OR1C1 (Homo sapiens)
  odorant receptor agonist call: inactive
OR1D2 (Homo sapiens)
  odorant receptor agonist call: inactive

## CCCCCC(=O)C(C)C(C)=O (centres undefined)
OR1B1
  odorant receptor agonist call: inactive
OR1C1 (Homo sapiens)
  odorant receptor agonist call: inactive
OR1D2 (Homo sapiens)
  odorant receptor agonist call: inactive

## CC(CC=O)c1ccccc1 (centres undefined)
OR1D2 (Homo sapiens)
  odorant receptor agonist call: active

## COc1ccc(CC(C)C=O)cc1 (centres undefined)
OR1D2 (Homo sapiens)
  odorant receptor agonist call: active

## O=c1ccc2ccccc2o1
OR1C1 (Homo sapiens)
  odorant receptor agonist call: active
